Measured values as given in ChEMBL document CHEMBL1123389, “3-Hydroxy-3-methylglutaryl-coenzyme A reductase inhibitors. 2. Structural modification of 7-(substituted aryl)-3,5-dihydroxy-6-heptenoic acids and their lactone derivatives” (J Med Chem, 1986).

Assays:
[1] = target: T1, 3-hydroxy-3-methylglutaryl-coenzyme A reductase (Rattus norvegicus) (UniProt P51639); test: Relative potency to inhibit solubilized, partially purified rat liver HMG-CoA reductase compared with that of compactin.
T1 sequence (whole entry): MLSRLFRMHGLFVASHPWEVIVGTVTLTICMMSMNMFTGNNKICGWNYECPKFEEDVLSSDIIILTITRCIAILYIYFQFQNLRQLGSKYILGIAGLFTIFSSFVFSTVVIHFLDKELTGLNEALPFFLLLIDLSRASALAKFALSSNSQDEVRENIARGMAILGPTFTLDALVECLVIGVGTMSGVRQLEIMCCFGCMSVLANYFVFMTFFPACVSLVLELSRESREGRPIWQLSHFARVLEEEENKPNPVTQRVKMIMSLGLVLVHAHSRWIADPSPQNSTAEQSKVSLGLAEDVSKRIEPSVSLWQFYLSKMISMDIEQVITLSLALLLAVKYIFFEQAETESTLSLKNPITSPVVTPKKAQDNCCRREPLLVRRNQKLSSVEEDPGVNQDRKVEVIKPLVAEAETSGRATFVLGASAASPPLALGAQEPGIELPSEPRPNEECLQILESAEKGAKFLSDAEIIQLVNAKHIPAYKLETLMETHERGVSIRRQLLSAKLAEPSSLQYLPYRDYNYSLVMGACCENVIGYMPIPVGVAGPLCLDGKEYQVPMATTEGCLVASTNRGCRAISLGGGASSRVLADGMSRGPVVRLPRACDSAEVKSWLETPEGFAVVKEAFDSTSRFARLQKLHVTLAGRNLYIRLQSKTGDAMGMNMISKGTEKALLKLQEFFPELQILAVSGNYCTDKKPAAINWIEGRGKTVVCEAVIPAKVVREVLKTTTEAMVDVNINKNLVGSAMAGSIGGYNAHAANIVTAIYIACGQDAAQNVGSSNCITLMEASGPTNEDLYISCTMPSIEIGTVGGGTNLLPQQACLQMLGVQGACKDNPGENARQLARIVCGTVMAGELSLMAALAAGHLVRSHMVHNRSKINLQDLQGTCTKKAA

[2] = target: T2, 3-hydroxy-3-methylglutaryl-coenzyme A reductase (Rattus norvegicus, UniProt P51639); test: Inhibition of solubilized, partially purified rat liver HMG-CoA reductase
T2 sequence (P51639 whole entry): T1 sequence (whole entry)
Outline: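 Enzyme solubilized from fresh microsomes and purified through the second ammonium sulfate precipitation. It was diluted in 100 mM phosphate, pH 7.2, to give 50 000–60 000 dpm per 100 μL in control. Assay mix (0.8 mL): phosphate pH 7.2 100 mM, MgCl2 3 mM, NADP 3 mM, glucose 6-phosphate 10 mM, G6PDH 3 units, glutathione 50 mM, [14C]HMG-CoA 0.2 mM. Compounds were added as dihydroxy acid Na salts at multiple concentrations. Incubation ran 40 min at 37 °C, stopped with HCl, then lactonized. [14C]mevalonolactone was separated on Bio-Rex 5 and counted. IC50 came from a least-squares line of % inhibition vs concentration.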

SMILES | Relative potency [1] | IC50 [2]
O=C1C[C@H](O)CC(CCc2c(O)cc(Cl)cc2Cl)O1 (stereo partly specified) | 0.2 | 7900 nM
O=C1C[C@H](O)C[C@@H](CCc2c(Cl)cc(Cl)cc2OCc2ccccc2)O1 (stereo in doubt; 8a(-)) [listing 1 of 2 here] | – | 5200 nM
N#Cc1ccc(COc2cc(Cl)cc(Cl)c2/C=C/[C@@H]2C[C@@H](O)CC(=O)O2)cc1 | 1.25 | 2000 nM
O=C1C[C@H](O)C[C@@H](/C=C/c2c(Cl)cc(Cl)cc2OCc2ccc(F)cc2)O1 | 7.5 | 200 nM
O=C1C[C@H](O)C[C@@H](CCc2c(Cl)cc(Cl)cc2OCc2ccccc2)O1 (racemic) [listing 1 of 2 here] | 12 | –
O=C1C[C@H](O)C[C@@H](/C=C/c2c(Cl)cc(Cl)cc2OCc2ccccn2)O1 | 1.8 | 1200 nM
CCCCCOc1cc(Cl)cc(Cl)c1/C=C/[C@@H]1C[C@@H](O)CC(=O)O1 | 2.4 | 1000 nM
O=C1C[C@H](O)C[C@@H](CCc2c(Cl)cc(Cl)cc2OCc2ccc(F)cc2)O1 (stereo in doubt; 66) [listing 1 of 2 here] | 38 | –
O=C1C[C@H](O)C[C@@H](/C=C/c2c(Cl)cccc2Cl)O1 | 0.14 | 7900 nM
O=C1C[C@H](O)C[C@@H](/C=C/c2ccccc2-c2ccccc2)O1 | 0.63 | 3000 nM
O=C1C[C@H](O)C[C@@H](/C=C/c2c(Cl)cc(Cl)cc2OCc2cccs2)O1 | 3 | 600 nM
Cc1ccc(COc2cc(Cl)cc(Cl)c2/C=C/[C@@H]2C[C@@H](O)CC(=O)O2)cc1 | 0.3 | 4900 nM
COCCOCOc1cc(Cl)cc(Cl)c1/C=C/[C@@H]1C[C@@H](O)CC(=O)O1 | 0.4 | 11000 nM
O=C1C[C@H](O)CC(CCc2c(Cl)cc(Cl)cc2OCc2ccccc2F)O1 (stereo partly specified) | 10 | 150 nM
Cc1cc(OCc2ccccc2)cc(C)c1/C=C/[C@@H]1C[C@@H](O)CC(=O)O1 | 3.7 | 620 nM
O=C1C[C@H](O)C[C@@H](/C=C/c2c(Cl)cc(Cl)cc2OCc2ccccc2)O1 (racemic) | 3.5 | 430 nM
O=C1C[C@H](O)CC(CCc2c(Cl)cc(Cl)cc2OCC2CCCCC2)O1 (stereo partly specified) | 4.4 | 750 nM
O=C1C[C@H](O)C[C@@H](/C=C/c2c(Cl)cc(Cl)cc2OCc2ccc[n+]([O-])c2)O1 | 0.016 | 122000 nM
O=C1C[C@H](O)C[C@@H](/C=C/c2c(Cl)cc(Cl)cc2OCc2c(F)c(F)c(F)c(F)c2F)O1 | 2.3 | 700 nM
O=C1C[C@H](O)C[C@@H](/C=C/c2c(Cl)cc(Cl)cc2OCCC23CC4CC(CC(C4)C2)C3)O1 | 0.7 | 3000 nM
CCCCCOc1c(Cl)cc(Cl)cc1/C=C/[C@@H]1C[C@@H](O)CC(=O)O1 | – | 13000 nM
O=C1C[C@H](O)C[C@@H](/C=C/c2c(Cl)cc(Cl)cc2OCCOc2ccc(Cl)cc2)O1 | 3.3 | 1000 nM
CSCOc1cc(Cl)cc(Cl)c1/C=C/[C@@H]1C[C@@H](O)CC(=O)O1 | 2.1 | 760 nM
O=C1C[C@H](O)C[C@@H](/C=C/c2c(Cl)cc(Cl)cc2OC(c2ccccc2)c2ccccc2)O1 | 0.7 | 6300 nM
O=C1C[C@H](O)C[C@@H](/C=C/c2ccccc2)O1 | 0.004 | 284000 nM
COc1ccc(COc2cc(Cl)cc(Cl)c2/C=C/[C@@H]2C[C@@H](O)CC(=O)O2)cc1 | 0.8 | 2600 nM
Cc1ccc(/C=C/[C@@H]2C[C@@H](O)CC(=O)O2)c(C)c1 | – | 29900 nM

SMILES | Relative potency [1] | IC50 [2]
O=C1C[C@H](O)C[C@@H](/C=C/c2ccc(-c3ccccc3)cc2)O1 | – | 55000 nM
O=C1C[C@H](O)C[C@@H](/C=C/c2c(Cl)cc(Cl)cc2OCCCc2ccccc2)O1 | 1.6 | 1450 nM
O=C1C[C@H](O)C[C@@H](/C=C/c2c(Cl)cc(Cl)cc2OCCc2ccccc2)O1 | 5 | 480 nM
O=C1C[C@H](O)C[C@@H](CCc2c(Cl)cc(Cl)cc2OCc2ccccc2)O1 (stereo in doubt; 8a(+)) [listing 1 of 2 here] | – | 68 nM
O=C1C[C@H](O)C[C@@H](/C=C/c2ccccc2Cl)O1 | 0.15 | 7400 nM
O=C1C[C@H](O)C[C@@H](/C=C/c2ccc(Cl)c(Cl)c2)O1 | – | 35000 nM
O=C1C[C@H](O)C[C@@H](/C=C/c2c(Cl)cc(Cl)cc2OCc2ccc(F)cc2F)O1 | 7.5 | 200 nM
O=C1C[C@H](O)C[C@@H](CCc2c(Cl)cc(Cl)cc2OCc2ccc(F)cc2)O1 (stereo in doubt; 66) [listing 2 of 2 here] | – | 76 nM
O=C1C[C@H](O)C[C@@H](CCc2c(Cl)cc(Cl)cc2COc2ccccc2)O1 | 6 | 390 nM
O=C1C[C@H](O)C[C@@H](/C=C/c2ccc(Cl)cc2Cl)O1 | 0.08 | –
O=C1C[C@H](O)C[C@@H](/C=C/c2c(Cl)cc(Cl)cc2OCc2ccccc2F)O1 | 5.9 | 510 nM
O=C1C[C@H](O)C[C@@H](/C=C/c2c(Cl)cc(OCc3ccccc3)cc2Cl)O1 | 4 | 450 nM
CC(CCOc1cc(Cl)cc(Cl)c1/C=C/[C@@H]1C[C@@H](O)CC(=O)O1)CC(C)(C)C (stereo partly specified) | 0.09 | 38000 nM
O=C1C[C@H](O)C[C@@H](/C=C/c2c(Cl)cc(OCc3ccc(F)cc3)cc2Cl)O1 | 2.7 | 670 nM
O=C1C[C@H](O)C[C@@H](/C=C/c2c(Cl)cc(Cl)cc2OC/C=C/c2ccccc2)O1 | 1.1 | 1900 nM
O=C1C[C@H](O)C[C@@H](CCc2c(Cl)cc(Cl)cc2OCc2ccccc2)O1 (stereo in doubt; 8a(-)) [listing 2 of 2 here] | 0.25 | –
O=C1C[C@H](O)C[C@@H](/C=C/c2c(Cl)cc(Cl)cc2OCc2ccco2)O1 | 3 | 600 nM
O=C1C[C@H](O)C[C@@H](/C=C/c2c(Cl)cc(Cl)cc2OCc2cccc3ccccc23)O1 | 0.4 | 4400 nM
O=C1C[C@H](O)C[C@@H](/C=C/c2c(Cl)cc(Cl)cc2OCc2cc[n+]([O-])cc2)O1 | 0.016 | 117000 nM
O=C1C[C@H](O)CC(CCc2c(Cl)cc(Cl)cc2Oc2ccccc2)O1 (stereo partly specified) | 4.5 | 330 nM
O=C1C[C@H](O)CC(CCc2c(Cl)cc(Cl)cc2OCc2ccc(C(F)(F)F)cc2)O1 (stereo partly specified) | 0.16 | 13000 nM
O=C1C[C@H](O)C[C@@H](/C=C/c2c(Cl)cc(Cl)cc2Oc2ccccc2)O1 | 1.4 | 1100 nM
O=C1C[C@H](O)C[C@@H](CCc2c(Cl)cc(Cl)cc2OCc2ccccc2)O1 (stereo in doubt; 8a(+)) [listing 2 of 2 here] | 19.1 | –
O=C1C[C@H](O)C[C@@H](CCc2c(Cl)cc(Cl)cc2OCc2ccccc2)O1 (racemic) [listing 2 of 2 here] | – | 200 nM
O=C1C[C@H](O)C[C@@H](CCc2c(Cl)cc(Cl)cc2OCc2ccc(F)cc2)O1 (stereo in doubt; 66(+)) [listing 1 of 2 here] | 58 | –
O=C1C[C@H](O)C[C@@H](CCc2c(Cl)cc(Cl)cc2OCc2ccc(F)cc2)O1 (stereo in doubt; 66(+)) [listing 2 of 2 here] | – | 50 nM
